Format in all cases: functional, cell-based
Data set [1] has as its target T1, Solute carrier family 15 member 1 (Homo sapiens) (UniProt P46059).
T1 sequence (whole entry): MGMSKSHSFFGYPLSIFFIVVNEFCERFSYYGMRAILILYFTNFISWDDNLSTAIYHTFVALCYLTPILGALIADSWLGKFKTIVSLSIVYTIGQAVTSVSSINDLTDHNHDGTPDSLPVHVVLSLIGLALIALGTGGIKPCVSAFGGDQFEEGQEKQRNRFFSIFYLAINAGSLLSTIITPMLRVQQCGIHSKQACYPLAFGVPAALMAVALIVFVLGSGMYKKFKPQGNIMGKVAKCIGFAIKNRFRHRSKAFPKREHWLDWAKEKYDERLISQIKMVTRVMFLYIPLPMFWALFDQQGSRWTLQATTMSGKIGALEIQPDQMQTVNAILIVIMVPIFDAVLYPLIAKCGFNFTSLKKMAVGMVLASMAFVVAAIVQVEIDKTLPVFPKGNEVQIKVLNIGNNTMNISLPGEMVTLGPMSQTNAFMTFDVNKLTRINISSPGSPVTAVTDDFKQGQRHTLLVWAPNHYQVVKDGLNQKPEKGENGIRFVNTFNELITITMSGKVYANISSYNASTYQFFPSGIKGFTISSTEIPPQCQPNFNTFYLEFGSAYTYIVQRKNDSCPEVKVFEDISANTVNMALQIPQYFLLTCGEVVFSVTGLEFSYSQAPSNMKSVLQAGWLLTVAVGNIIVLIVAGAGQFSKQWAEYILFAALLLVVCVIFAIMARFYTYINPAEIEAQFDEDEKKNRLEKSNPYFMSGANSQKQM
Put plainly: TP_TRANSPORTER: inhibition of Gly-Sar uptake (Gly-Sar: 50 uM, Cefluprenam: 2500uM) in PEPT1-expressing HeLa cells. A digest of the protocol:
(§1)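 HeLa cells expressing human PEPT1 cDNA. [14C]glycylsarcosine (50 μM) uptake for 5 min in Mes/Tris buffer, pH 6.0, giving an H+ gradient, with test compound at 2.5 mM. Vector-transfected uptake subtracted. Percent of control, n=3, mean ± S.E.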

Data set [2] has as its target T2, Solute carrier family 15 member 2 (Rattus norvegicus) (UniProt Q63424).
T2 sequence (whole entry): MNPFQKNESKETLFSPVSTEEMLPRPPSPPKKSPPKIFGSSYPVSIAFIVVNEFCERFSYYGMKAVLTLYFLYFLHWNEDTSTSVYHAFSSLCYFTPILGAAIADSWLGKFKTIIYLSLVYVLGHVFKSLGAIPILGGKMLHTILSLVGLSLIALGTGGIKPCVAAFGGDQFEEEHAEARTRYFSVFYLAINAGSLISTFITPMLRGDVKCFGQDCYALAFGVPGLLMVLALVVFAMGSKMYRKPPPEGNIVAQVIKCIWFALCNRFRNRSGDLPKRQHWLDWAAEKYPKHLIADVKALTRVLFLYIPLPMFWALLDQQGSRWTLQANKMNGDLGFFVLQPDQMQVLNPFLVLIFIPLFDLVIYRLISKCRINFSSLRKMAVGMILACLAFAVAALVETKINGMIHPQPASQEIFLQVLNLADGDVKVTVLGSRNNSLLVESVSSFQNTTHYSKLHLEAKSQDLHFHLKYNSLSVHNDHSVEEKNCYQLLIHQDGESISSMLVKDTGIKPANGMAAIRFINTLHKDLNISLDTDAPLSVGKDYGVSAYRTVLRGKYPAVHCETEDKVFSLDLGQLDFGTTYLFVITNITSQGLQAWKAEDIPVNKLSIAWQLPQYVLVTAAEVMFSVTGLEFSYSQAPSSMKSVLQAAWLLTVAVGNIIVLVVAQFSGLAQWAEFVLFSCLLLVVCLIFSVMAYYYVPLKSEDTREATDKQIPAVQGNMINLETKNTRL
Put plainly: TP_TRANSPORTER: inhibition of Gly-Sar uptake (Gly-Sar: 25 uM, Cefluprenam: 2500uM) in PEPT2-expressing HeLa cells. The method, boiled down:
(§2)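 HeLa cells expressing rat PEPT2 cDNA. [14C]glycylsarcosine (25 μM) uptake for 5 min under an inward H+ gradient in Mes/Tris buffer, pH 6.0, with test compound at 2.5 mM. Vector-cell uptake subtracted. Results as percent of control, three independent measurements, mean ± S.E.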

The target of data set [3] is T3, OCTN2 (organic cation/carnitine transporter 2) (Homo sapiens, UniProt O76082).
T3 sequence (O76082 whole entry): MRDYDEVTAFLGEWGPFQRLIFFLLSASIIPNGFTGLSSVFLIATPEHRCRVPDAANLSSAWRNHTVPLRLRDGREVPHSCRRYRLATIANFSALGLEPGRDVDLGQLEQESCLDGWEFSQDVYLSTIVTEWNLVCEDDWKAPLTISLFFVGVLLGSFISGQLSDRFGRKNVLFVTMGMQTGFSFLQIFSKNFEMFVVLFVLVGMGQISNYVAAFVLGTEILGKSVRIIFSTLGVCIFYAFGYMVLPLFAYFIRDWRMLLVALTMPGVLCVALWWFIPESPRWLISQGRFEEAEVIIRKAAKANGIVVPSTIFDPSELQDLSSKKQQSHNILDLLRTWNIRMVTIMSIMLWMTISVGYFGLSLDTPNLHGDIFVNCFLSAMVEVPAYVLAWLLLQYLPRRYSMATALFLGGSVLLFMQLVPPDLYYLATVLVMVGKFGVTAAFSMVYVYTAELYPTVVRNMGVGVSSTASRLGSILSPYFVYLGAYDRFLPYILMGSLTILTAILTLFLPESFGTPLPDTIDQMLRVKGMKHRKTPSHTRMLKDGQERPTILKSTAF
Put plainly: (§3) TP_TRANSPORTER: inhibition of Carnitine uptake (Carnitine: 0.02 uM, Cefluprenam: 2500 uM) in OCTN2-expressing HeLa cells. Particulars: probe carnitine (0.02 uM), read-out: Activity. More on the design: scale not given: the % may be the effect or the level left. The method, boiled down:
(§4)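 HeLa cells expressed human or rat OCTN2 cDNA by vaccinia virus/T7 system. [3H]carnitine (20 nM) uptake for 30 min at room temperature in Na+-containing Hepes/Tris buffer, pH 7.5, with β-lactam at 2.5 mM. Lysate radioactivity counted. Endogenous activity from vector-only cells subtracted. Four measurements from two transfections.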

Data set [4] has as its target T4, OCTN2 (organic cation/carnitine transporter 2) (Rattus norvegicus, UniProt O70594).
T4 sequence (O70594 whole entry): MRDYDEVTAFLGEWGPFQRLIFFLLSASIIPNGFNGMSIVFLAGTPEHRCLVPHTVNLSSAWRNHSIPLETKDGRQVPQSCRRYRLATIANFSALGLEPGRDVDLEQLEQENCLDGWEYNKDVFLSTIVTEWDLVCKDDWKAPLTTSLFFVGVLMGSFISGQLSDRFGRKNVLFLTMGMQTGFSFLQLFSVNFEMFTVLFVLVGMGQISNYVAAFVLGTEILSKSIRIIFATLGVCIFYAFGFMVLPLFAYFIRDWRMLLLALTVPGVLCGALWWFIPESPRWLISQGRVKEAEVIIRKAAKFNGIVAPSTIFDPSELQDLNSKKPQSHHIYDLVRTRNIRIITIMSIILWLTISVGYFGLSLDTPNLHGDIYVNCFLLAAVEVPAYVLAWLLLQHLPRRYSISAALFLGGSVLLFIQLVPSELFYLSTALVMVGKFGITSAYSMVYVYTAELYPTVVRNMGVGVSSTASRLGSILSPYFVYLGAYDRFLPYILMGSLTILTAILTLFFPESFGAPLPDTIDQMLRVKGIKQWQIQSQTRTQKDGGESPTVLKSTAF
Described as §3. More on the design: scale not given: the % may be the effect or the level left. Conditions: human, probe carnitine (0.02 uM), read-out: Activity. A digest of the protocol:
as §4

Data set [5] deals with T1, Solute carrier family 15 member 1 (Homo sapiens). The data set can be described thus: TP_TRANSPORTER: inhibition of Gly-Sar uptake (Gly-Sar: 50 uM, Cefoselis: 2500uM) in PEPT1-expressing HeLa cells. Also on record: scale not given: the % may be the effect or the level left. A digest of the protocol:
as §1

Data set [6] has as its target T2, Solute carrier family 15 member 2 (Rattus norvegicus). The data set can be described thus: TP_TRANSPORTER: inhibition of Gly-Sar uptake (Gly-Sar: 25 uM, Cefoselis: 2500uM) in PEPT2-expressing HeLa cells. Also on record: scale not given: the % may be the effect or the level left. The method, boiled down: as §2
Data set [7] has as its target T5, Organic cation/carnitine transporter 2 (Homo sapiens, UniProt O76082).
T5 sequence (O76082 whole entry): T3 sequence (O76082 whole entry)
Put plainly: TP_TRANSPORTER: inhibition of Carnitine uptake (Carnitine: 0.02 uM) in OCTN2-expressing HeLa cells.

Data set [8] deals with T4, OCTN2 (organic cation/carnitine transporter 2). The data set can be described thus: TP_TRANSPORTER: inhibition of Carnitine uptake (Carnitine: 0.02 uM, Cefoselis: 2500 uM) in OCTN2-expressing HeLa cells. Also on record: scale not given: the % may be the effect or the level left. Particulars: human, probe carnitine (0.02 uM), read-out: Activity. A digest of the protocol: as §4

Data set [9] concerns the target T1, Solute carrier family 15 member 1 (Homo sapiens). The data set can be described thus: TP_TRANSPORTER: inhibition of Gly-Sar uptake (Gly-Sar: 50 uM, Ceftazidime: 2500uM) in PEPT1-expressing HeLa cells. A digest of the protocol: (§5)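 HeLa cells were transfected with human PEPT1 or rat PEPT2 cDNA. [14C]glycylsarcosine uptake (50 μM for PEPT1, 25 μM for PEPT2) ran 5 min at room temperature, inward H+ gradient, 25 mM Mes/Tris pH 6.0 buffer, antibiotic 2.5 mM. Vector-cell uptake was subtracted and lysates were scintillation-counted. Mean ± S.E., three measurements.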

For data set [10], the target named is T2, Solute carrier family 15 member 2 (Rattus norvegicus). The data set can be described thus: TP_TRANSPORTER: inhibition of Gly-Sar uptake (Gly-Sar: 25 uM, Ceftazidime: 2500uM) in PEPT2-expressing HeLa cells. A digest of the protocol: as §5
Data set [11] concerns the target T5, Organic cation/carnitine transporter 2. Put plainly: (§6) TP_TRANSPORTER: inhibition of Carnitine uptake (Carnitine: 0.02 uM, Ceftazidime: 2500 uM) in OCTN2-expressing HeLa cells.
For data set [12], the target named is T6, Organic cation/carnitine transporter 2 (Rattus norvegicus, UniProt O70594).
T6 sequence (O70594 whole entry): T4 sequence (O70594 whole entry)
The description is as §6. Conditions: human.

The target in data set [13] is T5, Organic cation/carnitine transporter 2. Put plainly: TP_TRANSPORTER: inhibition of Carnitine uptake (Carnitine: 0.02 uM, Cephalexin: 2500 uM) in OCTN2-expressing HeLa cells.
In data set [14] the target is T1, Solute carrier family 15 member 1 (Homo sapiens). Put plainly: TP_TRANSPORTER: inhibition of Gly-Sar uptake (Gly-Sar: 50 uM, CER: 2500uM) in PEPT1-expressing HeLa cells. The method, boiled down:
as §1

For data set [15], the target named is T5, Organic cation/carnitine transporter 2. Put plainly: TP_TRANSPORTER: uptake in OCTN2-expressing HeLa cells. The method, boiled down: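 hOCTN2 or vector-transfected HeLa cells incubated with 1 mM cephaloridine for 1 h at 37 °C in NaCl or N-methyl-D-glucamine chloride (Na+-free) medium. Cells lysed in water and lysate centrifuged. Supernatant cephaloridine quantified by C18 HPLC with UV at 254 nm against a standard curve, expressed per 10^6 cells.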

Data set [16] shares this target. The data set can be described thus: TP_TRANSPORTER: inhibition of Carnitine uptake (Carnitine: 0.02 uM, Cephradine: 2500 uM) in OCTN2-expressing HeLa cells.

From ChEMBL document CHEMBL2074042, “beta-lactam antibiotics as substrates for OCTN2, an organic cation/carnitine transporter” (J Biol Chem, 2000) come the findings set out here.

SMILES strings stand for the structures.

On to `CC[N+](C)(C/C=C/C1=C(C(=O)[O-])N2C(=O)[C@@H](NC(=O)/C(=N\OCF)c3nsc(N)n3)[C@H]2SC1)CC(N)=O` (stereo partly specified) [CEFLUPRENAM], for which the Activity entry in data set [1] and in [2] was “is not an inhibitor [-]” each time. In addition, the values for the activity at 2500 µM in data set [3] and in data set [4] were 74% and 76%, respectively.
Turning to `CO/N=C(\C(=O)N[C@@H]1C(=O)N2C(C(=O)[O-])=C(C[n+]3ccc(N)n3CCO)CS[C@H]12)c1csc(N)n1` [CEFOSELIS], the Activity in data set [5] is 76%; in data set [6], 83%. Also, it took 6.4 mM to reach half-maximal inhibition in data set [7] (IC50). For the same compound, the activity at 2500 µM in data set [8] is 71%.
For `CC(C)(O/N=C(\C(=O)N[C@@H]1C(=O)N2C(C(=O)[O-])=C(C[n+]3ccccc3)CS[C@H]12)c1csc(N)n1)C(=O)O` [CEFTAZIDIME], the Activity entry in data set [9], in [10], in data set [11] and in data set [12] was “is not an inhibitor [-]” each time.
In the case of `CC1=C(C(=O)O)N2C(=O)[C@@H](NC(=O)[C@H](N)c3ccccc3)[C@H]2SC1` [CEPHALEXIN ANHYDROUS], in data set [13], the Activity result was “is not an inhibitor [-]”.
For `O=C(Cc1cccs1)N[C@@H]1C(=O)N2C(C(=O)[O-])=C(C[n+]3ccccc3)CS[C@H]12` [CEPHALORIDINE], the figures for the Activity entry in [14] and in data set [15] were “is not an inhibitor [-]” and “substrate [+]”, respectively.
For the compound `CC1=C(C(=O)O)N2C(=O)[C@@H](NC(=O)[C@H](N)C3=CCC=CC3)[C@H]2SC1` [CEPHRADINE], the Activity result in [16] was “is not an inhibitor [-]”.

Usually IC50 stands for the concentration that gives 50% inhibition.
